Experimental findings from ChEMBL document CHEMBL3120138, “Glucocorticoid receptor modulators informed by crystallography lead to a new rationale for receptor selectivity, function, and implications for structure-based design” (J Med Chem, 2014) are described below.

SMILES strings stand for the structures.

Assay [1] can be described thus: Antiinflammatory activity in human CCD-39SK cells assessed as inhibition of IL-1beta-induced IL-6 production incubated for 60 mins prior to IL-1beta induction measured after 24 hrs. In kind it is functional, cell-based. Summed up: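 CCD-39SK fibroblasts (20 000/well) were grown in MEM with 2% charcoal/dextran-treated FBS. Cells were pretreated with compound for 60 min, then stimulated with rhIL-1β (1 ng/mL final) for 24 h at 37 °C. IL-6 in clarified supernatant was measured. […] Ten-point half-log dilutions were used, each in triplicate.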

The target in the next assay is T1, Glucocorticoid receptor (Homo sapiens, UniProt P04150).
T1 sequence (P04150 whole entry): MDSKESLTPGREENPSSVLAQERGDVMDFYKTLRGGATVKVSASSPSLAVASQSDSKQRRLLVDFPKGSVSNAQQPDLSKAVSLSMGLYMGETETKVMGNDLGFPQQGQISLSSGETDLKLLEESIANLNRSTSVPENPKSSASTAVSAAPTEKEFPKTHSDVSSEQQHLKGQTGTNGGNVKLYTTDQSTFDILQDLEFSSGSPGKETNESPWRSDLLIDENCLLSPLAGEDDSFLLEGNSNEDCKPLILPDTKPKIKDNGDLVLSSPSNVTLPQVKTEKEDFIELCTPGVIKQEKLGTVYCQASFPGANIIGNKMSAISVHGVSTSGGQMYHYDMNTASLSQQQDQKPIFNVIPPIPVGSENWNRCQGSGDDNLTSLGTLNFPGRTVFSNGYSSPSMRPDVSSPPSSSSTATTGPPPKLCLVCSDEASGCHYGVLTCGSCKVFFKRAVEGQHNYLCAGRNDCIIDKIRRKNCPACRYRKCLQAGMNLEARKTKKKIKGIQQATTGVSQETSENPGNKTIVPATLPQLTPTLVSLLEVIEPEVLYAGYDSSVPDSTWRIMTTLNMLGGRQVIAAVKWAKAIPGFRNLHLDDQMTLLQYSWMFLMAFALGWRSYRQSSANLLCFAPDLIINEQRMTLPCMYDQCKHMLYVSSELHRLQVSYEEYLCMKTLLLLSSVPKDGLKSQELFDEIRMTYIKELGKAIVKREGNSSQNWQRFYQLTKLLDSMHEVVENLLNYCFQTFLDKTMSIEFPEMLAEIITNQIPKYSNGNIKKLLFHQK
The experiment in a line: Displacement of [3H]-dexamethasone from human glucocorticoid receptor expressed in HEK293 cells. It counts as cell-based. In general terms: In a radioligand displacement assay an active substance lowers the binding of a labelled ligand.

The target in another assay is T2, Progesterone receptor (Homo sapiens, UniProt P06401).
T2 sequence (P06401 whole entry): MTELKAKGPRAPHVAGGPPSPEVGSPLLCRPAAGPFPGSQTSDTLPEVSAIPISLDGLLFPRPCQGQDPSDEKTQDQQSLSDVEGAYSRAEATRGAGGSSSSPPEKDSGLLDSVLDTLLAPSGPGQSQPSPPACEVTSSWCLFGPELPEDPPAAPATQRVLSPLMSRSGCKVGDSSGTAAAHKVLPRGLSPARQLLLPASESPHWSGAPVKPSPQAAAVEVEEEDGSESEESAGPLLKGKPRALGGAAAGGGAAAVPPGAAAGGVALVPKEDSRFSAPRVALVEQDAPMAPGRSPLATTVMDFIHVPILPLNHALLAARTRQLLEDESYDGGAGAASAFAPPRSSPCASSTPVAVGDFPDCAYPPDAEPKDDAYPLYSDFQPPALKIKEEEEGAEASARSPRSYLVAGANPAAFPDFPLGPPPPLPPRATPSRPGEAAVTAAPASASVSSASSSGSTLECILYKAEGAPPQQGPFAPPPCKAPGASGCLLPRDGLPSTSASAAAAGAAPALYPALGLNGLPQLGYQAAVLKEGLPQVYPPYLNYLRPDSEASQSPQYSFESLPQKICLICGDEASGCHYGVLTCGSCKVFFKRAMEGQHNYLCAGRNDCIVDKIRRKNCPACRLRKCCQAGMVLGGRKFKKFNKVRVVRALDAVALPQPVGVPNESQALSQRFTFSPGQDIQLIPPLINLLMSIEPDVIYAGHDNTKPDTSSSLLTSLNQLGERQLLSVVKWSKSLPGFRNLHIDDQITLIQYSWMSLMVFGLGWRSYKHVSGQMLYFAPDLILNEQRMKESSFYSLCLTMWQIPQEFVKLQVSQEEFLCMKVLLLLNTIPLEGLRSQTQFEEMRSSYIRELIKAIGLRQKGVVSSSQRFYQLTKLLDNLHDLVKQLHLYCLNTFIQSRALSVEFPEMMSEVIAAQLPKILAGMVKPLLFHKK
The experiment in a line: Displacement of [3H]-methyltrienolone from human progesterone receptor expressed in HEK293 cells. It counts as cell-based. The gist of the method: (§1)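 Competition binding used lysates of HEK293 cells overexpressing the human receptor. The tracer was ³H-aldosterone for MR and ³H-methyltrienolone for PR. Competitor was tested from 0.01 nM to 10 μM. IC50 was converted to Ki by Cheng–Prusoff. Values are means of at least three experiments, each run in triplicate.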

For assay [2], the target named is T3, Mineralocorticoid receptor (Homo sapiens, UniProt P08235).
T3 sequence (P08235 whole entry): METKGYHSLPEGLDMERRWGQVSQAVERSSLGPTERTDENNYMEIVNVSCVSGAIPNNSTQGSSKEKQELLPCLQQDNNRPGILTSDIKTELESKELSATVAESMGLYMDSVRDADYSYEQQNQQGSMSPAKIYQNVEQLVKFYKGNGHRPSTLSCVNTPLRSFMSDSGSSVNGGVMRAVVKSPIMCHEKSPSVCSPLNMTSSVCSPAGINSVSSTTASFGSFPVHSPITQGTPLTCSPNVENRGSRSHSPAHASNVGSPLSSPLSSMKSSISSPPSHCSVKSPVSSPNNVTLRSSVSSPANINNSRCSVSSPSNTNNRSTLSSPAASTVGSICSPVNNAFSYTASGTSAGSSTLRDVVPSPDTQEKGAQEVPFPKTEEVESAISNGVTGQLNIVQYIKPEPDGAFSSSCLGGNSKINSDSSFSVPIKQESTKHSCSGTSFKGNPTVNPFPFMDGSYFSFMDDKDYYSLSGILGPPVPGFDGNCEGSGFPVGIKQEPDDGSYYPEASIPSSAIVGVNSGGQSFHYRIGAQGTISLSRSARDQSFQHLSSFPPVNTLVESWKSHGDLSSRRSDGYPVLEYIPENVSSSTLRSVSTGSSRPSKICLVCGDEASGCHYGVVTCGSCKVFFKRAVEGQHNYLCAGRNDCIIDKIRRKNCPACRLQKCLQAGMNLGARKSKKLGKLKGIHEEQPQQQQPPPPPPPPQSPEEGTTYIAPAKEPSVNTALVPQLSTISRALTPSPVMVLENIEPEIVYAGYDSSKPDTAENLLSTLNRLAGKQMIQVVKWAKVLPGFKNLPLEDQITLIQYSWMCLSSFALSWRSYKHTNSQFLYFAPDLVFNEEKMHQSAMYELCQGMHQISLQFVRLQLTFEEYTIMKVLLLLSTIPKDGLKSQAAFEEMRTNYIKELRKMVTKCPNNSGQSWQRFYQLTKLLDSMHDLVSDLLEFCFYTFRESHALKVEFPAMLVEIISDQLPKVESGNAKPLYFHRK
The experiment in a line: Displacement of [3H]-aldosterone from human mineralocorticoid receptor expressed in HEK293 cells. It counts as cell-based. The gist of the method: as §1

Usually IC50 stands for the point on the concentration scale where inhibition reaches its midpoint. By Ki is commonly meant the equilibrium dissociation constant of an inhibitor or competing ligand from its target. For `CC/C(=C1\c2ccccc2OCc2cccc(OC)c21)c1cccc(NS(C)(=O)=O)c1`, the IC50 in assay [1] was 4.38 nM. Besides, the inhibition constant Ki on Glucocorticoid receptor came to 0.268 nM; on Progesterone receptor, 26.8 nM; in assay [2], 6.1 nM.

`CC/C(=C1/c2ccccc2COc2ccccc21)c1cccc(NS(C)(=O)=O)c1`: the IC50 in assay [1] worked out at 4.8 nM. Besides, the Ki on Glucocorticoid receptor turned out to be 0.146 nM; at Progesterone receptor it was 15.5 nM; in assay [2], 0.967 nM.

For the molecule `CS(=O)(=O)Nc1cccc(C=C2c3ccccc3CCc3ccccc32)c1`, the half-maximal inhibitory concentration (IC50) in assay [1] is 75.9 nM. The values for the Ki (on Glucocorticoid receptor; on Progesterone receptor; in assay [2]) were 0.226 nM, 99 nM and 2.48 nM, respectively.

Consider `C/C(=C1/c2ccccc2COc2ccccc21)c1cccc(NS(C)(=O)=O)c1`, for which the half-maximal inhibitory concentration (IC50) in assay [1] is 9.32 nM. Moreover, the Ki on Glucocorticoid receptor is 0.257 nM; at Progesterone receptor, 6.17 nM; in assay [2] it was 0.342 nM.
